Data set [1] in a line: Displacement of [3H]flumazenil from Benzodiazepine receptor in bovine cerebral cortex membrane. The class given is cell membranes, Bos taurus.
Data set [2] concerns the target Gamma-aminobutyric acid receptor subunit alpha-2 (Rattus norvegicus, UniProt P18508+P23576+P63138). Description: Displacement of [3H]flumazenil from rat GABA-A alpha-2-beta-2-gamma-2 receptor expressed in HEK293 cells. The class given is cell-based. The essentials:
(§1)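 HEK293 membranes expressing rat α1β2γ2, α2β2γ2 or α5β3γ2, made in 10 mM potassium phosphate pH 7.4 (48000g, 4 °C) and resuspended with 100 mM KCl. Ki is mean ± SEM of three determinations in triplicate.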

For another data set, the species on record is Bos taurus. Description: Displacement of [3H]flumazenil from Benzodiazepine receptor in bovine cerebral cortex membrane at 10 uM. The class given is cell membranes.
The target in data set [3] is GABA-A receptor; alpha-1/beta-2/gamma-2 (Rattus norvegicus, UniProt P18508+P62813+P63138). Nature of the data set: Displacement of [3H]flumazenil from rat GABA-A alpha-1-beta-2-gamma-2 receptor expressed in HEK293 cells. The format is cell-based. The essentials: as §1
The target of data set [4] is GABA A receptor alpha-5/beta-3/gamma-2 (Rattus norvegicus, UniProt P18508+P19969+P63079). Nature of the data set: Displacement of [3H]flumazenil from rat GABA-A alpha-5-beta-3-gamma-2 receptor expressed in HEK293 cells. The format is cell-based. The essentials:
as §1

The target of data set [5] is GABA-A receptor; alpha-1/beta-2/gamma-2 (Rattus norvegicus) (UniProt P18508+P62813+P63138). Nature of the data set: Agonist activity at rat GABA-A alpha-1-beta-2-gamma-2 receptor expressed in HEK293 cells assessed as increase in 36Cl- influx. The format is functional, cell-based. The essentials:
(§2)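 36Cl- uptake in HEK293 cells stably expressing rat α1β2γ2 or α2β2γ2, grown 3 days on polylysine-coated coverslips. Cells washed in HEPES/NaCl buffer pH 7.4, then dipped at room temperature into 36Cl- (2 µCi/mL) with drug, with or without GABA at EC20. Influx stopped after 8 s in ice-cold buffer with 0.1 mM picrotoxin. Result is % increase of EC20 GABA response, ≥5 independent experiments.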

In data set [6] the target is Gamma-aminobutyric acid receptor subunit alpha-2 (Rattus norvegicus) (UniProt P23576). Description: Agonist activity at rat GABA-A alpha-2-beta-2-gamma-2 receptor expressed in HEK293 cells assessed as increase in 36Cl- influx. The format is functional, cell-based. The essentials:
as §2

In data set [7] the test system is Mus musculus. Description: Anxiolytic effect in CD1 mouse assessed as increase in time spent in white compartment at 20 mg/kg, ip by light/dark box test. The class given is functional, organism-based. More on the design: dose 20 mg/kg. In a few lines: (§3)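 Male CD-1 mice (35-40 g), acclimatized 4 weeks to a reversed light cycle. […] Testing started 1 h later, with mouse placed in the lit chamber for a 5 min videotaped session.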

Data set [8] concerns Mus musculus. Description: Anxiolytic effect in CD1 mouse assessed as increase in number of transfers from lit to the dark area at 20 mg/kg, ip by light/dark box test. The format is functional, organism-based. More on the design: dose 20 mg/kg. The essentials: as §3
In data set [9] the test system is Mus musculus. Nature of the data set: Toxicity in CD1 mouse assessed as sedative effect at 20 mg/kg, ip by light/dark box test. The settings on record: in vivo. More on the design: dose 20 mg/kg, route intraperitoneal. The class given is organism-based. The essentials: as §3
The target in data set [10] is GABA A receptor alpha-5/beta-3/gamma-2 (Rattus norvegicus) (UniProt P18508+P19969+P63079). Description: Displacement of [3H]flumazenil from rat GABA-A alpha-5-beta-3-gamma-2 receptor expressed in HEK293 cells at 10 uM. The class given is cell-based. The essentials: (§4)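 HEK293 membranes expressing rat α2β2γ2 or α5β3γ2 incubated with [3H]flumazenil 1-2 nM for 1 h at 4 °C, in 10 mM potassium phosphate pH 7.4 with 100 mM KCl. Compound tested at 10 µM.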

For data set [11], the target named is Gamma-aminobutyric acid receptor subunit alpha-2 (Rattus norvegicus) (UniProt P23576). Description: Displacement of [3H]flumazenil from rat GABA-A alpha-2-beta-2-gamma-2 receptor expressed in HEK293 cells at 10 uM. The format is cell-based. In a few lines: as §4
Data set [12] relates to Mus musculus. Nature of the data set: Toxicity in CD1 mouse assessed as sedative effect at 1.25 mg/kg, ip by light/dark box test. The format is organism-based. On the set-up: dose 1.25 mg/kg, route intraperitoneal. The note with it: in vivo. The essentials: (§5)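 Male CD-1 albino mice (35-40 g), acclimatized 4 weeks to reversed 12 h light cycle, dosed ip in 1% carboxymethylcellulose vehicle; 1 h later placed in centre of lit chamber of light/dark box for 5 min, videotaped. Scored time in white compartment, lit/dark transfers, and rearings plus line crossings (activity) expressed per TW; n = 4-6, mean ± SEM versus vehicle.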

Data set [13] relates to Mus musculus. Description: Anxiolytic effect in CD1 mouse assessed as increase in time spent in white compartment at 1.25 mg/kg, ip by light/dark box test. The format is functional, organism-based. On the set-up: dose 1.25 mg/kg. The essentials:
as §5

The test system of data set [14] is Mus musculus. Nature of the data set: Anxiolytic effect in CD1 mouse assessed as increase in number of transfers from lit to the dark area at 1.25 mg/kg, ip by light/dark box test. The class given is functional, organism-based. On the set-up: dose 1.25 mg/kg. In a few lines:
as §5

SMILES strings stand for the structures. Active and inactive are the calls of the source. The rule behind the calls is not given here.

Chain of GABA A receptor alpha-5/beta-3/gamma-2 (P18508 whole entry): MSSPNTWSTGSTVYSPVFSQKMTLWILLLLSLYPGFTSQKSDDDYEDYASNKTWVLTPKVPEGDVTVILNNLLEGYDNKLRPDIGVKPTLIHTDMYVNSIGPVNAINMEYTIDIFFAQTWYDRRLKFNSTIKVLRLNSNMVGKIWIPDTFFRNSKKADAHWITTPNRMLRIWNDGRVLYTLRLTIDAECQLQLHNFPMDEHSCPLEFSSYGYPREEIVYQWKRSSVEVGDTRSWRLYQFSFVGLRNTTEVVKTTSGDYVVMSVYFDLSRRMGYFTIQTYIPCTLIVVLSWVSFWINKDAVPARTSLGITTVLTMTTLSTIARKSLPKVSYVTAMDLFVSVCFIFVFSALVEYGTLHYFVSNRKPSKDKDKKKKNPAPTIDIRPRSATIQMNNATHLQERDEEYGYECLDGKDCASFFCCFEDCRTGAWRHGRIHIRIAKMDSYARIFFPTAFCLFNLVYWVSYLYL
Chain of GABA A receptor alpha-5/beta-3/gamma-2 (P19969 whole entry): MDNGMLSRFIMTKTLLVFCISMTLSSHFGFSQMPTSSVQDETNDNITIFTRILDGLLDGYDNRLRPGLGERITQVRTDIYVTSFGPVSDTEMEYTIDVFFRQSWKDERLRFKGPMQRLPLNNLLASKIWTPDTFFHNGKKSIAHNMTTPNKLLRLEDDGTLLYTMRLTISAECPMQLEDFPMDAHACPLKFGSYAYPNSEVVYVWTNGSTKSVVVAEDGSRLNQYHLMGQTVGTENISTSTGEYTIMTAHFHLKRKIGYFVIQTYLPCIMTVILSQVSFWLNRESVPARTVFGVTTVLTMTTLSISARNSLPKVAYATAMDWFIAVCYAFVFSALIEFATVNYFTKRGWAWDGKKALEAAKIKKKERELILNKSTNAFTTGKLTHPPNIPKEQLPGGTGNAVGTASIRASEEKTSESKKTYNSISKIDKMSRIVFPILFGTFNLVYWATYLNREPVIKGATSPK
Chain of GABA A receptor alpha-5/beta-3/gamma-2 (P63079 whole entry): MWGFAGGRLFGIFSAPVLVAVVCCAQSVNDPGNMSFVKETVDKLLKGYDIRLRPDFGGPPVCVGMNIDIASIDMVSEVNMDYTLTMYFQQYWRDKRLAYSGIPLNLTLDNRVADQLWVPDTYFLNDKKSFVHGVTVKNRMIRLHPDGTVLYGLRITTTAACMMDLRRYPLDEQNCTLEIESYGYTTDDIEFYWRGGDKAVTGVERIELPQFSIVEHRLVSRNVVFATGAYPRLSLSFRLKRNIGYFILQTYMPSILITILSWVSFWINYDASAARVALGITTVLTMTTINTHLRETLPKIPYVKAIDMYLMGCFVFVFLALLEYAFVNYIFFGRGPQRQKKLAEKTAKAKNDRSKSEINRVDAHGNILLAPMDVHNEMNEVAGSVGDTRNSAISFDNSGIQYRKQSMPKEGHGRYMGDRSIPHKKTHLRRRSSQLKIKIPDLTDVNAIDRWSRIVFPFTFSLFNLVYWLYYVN
Chain of GABA-A receptor; alpha-1/beta-2/gamma-2 (P18508 whole entry): as the sequence (P18508 whole entry) above
Chain of GABA-A receptor; alpha-1/beta-2/gamma-2 (P62813 whole entry): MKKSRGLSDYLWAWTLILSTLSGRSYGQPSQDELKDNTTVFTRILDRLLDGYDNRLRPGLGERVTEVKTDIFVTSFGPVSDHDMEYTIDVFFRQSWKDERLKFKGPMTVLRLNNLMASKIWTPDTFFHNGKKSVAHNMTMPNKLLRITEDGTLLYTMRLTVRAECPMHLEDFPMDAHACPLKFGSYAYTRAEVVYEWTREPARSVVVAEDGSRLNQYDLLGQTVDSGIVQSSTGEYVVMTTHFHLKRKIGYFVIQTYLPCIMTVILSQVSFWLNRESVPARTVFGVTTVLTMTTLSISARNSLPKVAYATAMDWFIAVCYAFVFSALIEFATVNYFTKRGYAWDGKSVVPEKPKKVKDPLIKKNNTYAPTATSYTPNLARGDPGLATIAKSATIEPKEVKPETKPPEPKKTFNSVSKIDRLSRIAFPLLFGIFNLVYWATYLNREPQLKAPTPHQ
Chain of GABA-A receptor; alpha-1/beta-2/gamma-2 (P63138 whole entry): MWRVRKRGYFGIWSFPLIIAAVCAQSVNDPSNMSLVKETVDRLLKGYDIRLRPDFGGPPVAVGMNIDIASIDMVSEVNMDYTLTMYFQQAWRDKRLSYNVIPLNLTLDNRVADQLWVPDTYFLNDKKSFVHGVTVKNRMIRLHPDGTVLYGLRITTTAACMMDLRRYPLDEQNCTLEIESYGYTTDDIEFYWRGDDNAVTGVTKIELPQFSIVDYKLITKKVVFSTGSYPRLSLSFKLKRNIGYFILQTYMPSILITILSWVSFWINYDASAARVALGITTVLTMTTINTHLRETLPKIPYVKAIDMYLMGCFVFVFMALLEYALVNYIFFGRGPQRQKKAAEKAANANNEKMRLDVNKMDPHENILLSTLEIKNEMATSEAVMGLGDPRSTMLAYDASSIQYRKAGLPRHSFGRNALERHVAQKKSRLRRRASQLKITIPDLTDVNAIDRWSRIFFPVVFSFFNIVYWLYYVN
Chain of Gamma-aminobutyric acid receptor subunit alpha-2 (P23576 whole entry, one chain of several): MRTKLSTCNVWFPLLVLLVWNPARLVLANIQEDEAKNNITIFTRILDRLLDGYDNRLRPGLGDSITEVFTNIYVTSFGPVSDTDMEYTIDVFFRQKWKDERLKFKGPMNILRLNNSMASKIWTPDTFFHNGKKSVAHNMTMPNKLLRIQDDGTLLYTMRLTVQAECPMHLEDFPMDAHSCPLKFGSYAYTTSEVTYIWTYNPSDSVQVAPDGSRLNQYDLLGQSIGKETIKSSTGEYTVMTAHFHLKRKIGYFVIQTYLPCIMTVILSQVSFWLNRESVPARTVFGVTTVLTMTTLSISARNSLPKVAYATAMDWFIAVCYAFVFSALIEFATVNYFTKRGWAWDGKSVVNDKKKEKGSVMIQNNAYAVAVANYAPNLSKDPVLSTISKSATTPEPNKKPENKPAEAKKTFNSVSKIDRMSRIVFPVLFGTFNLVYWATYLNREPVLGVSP
Chain of Gamma-aminobutyric acid receptor subunit alpha-2 (Rattus norvegicus) (P23576 whole entry): as the sequence (P23576 whole entry, one chain of several) above

Regarding `C[C@@H](NC(=O)C(=O)c1c[nH]c2ccccc12)c1ccccc1`, the Ki in data set [1] was 1310 nM; in data set [2], 1550 nM.
In data set [1], `Cc1ccc(-c2nc3ccc(C)cn3c2CC(=O)N(C)C)cc1` [ZOLPIDEM] displayed an inhibition constant Ki of 51 nM.
Take `O=C(NC1CCc2cc([N+](=O)[O-])ccc21)C(=O)c1c[nH]c2ccccc12` (racemic): in the data set listed under Bos taurus, the inhibition was 47%.
For `COc1ccc(CNC(=O)C(=O)c2c[nH]c3ccc([N+](=O)[O-])cc23)cc1`, the Ki is 53 nM in data set [1] and 1650 nM in data set [2].
Turning to `O=C(NCc1ccc(F)cc1)C(=O)c1c[nH]c2ccccc12`, the Ki in data set [1] was determined as 52 nM; in data set [3] it was 245 nM; in [2], 118 nM; in data set [4] it was 163 nM. The Activity in [5] was 11%; in data set [6], 85%; with Mus musculus [9], “Non-toxic”. In addition, the outcome in the data set on Mus musculus [7] and in the data set on Mus musculus [8] was Active.
With `O=C(NCc1ccccc1)C(=O)c1c[nH]c2ccc([N+](=O)[O-])cc12`, the Ki in data set [1] is 117 nM.
For `O=C(NCc1ccc([N+](=O)[O-])cc1)C(=O)c1c[nH]c2ccccc12`, the inhibitory constant (Ki) in data set [1] was 21 nM; in [2], 210 nM.
As for `C[C@@H](NC(=O)C(=O)c1c[nH]c2ccc([N+](=O)[O-])cc12)c1ccccc1`, the results for the Ki in [1] and in data set [2] were 17 nM and 121 nM, respectively. Further, the Activity was 35% in data set [5], 79% in [6] and “Non-toxic” in the data set on Mus musculus [9]. The outcome in the data set with Mus musculus [7] and in the data set on Mus musculus [8] was Active.
For `O=C(N[C@@H]1CCc2ccccc21)C(=O)c1c[nH]c2ccccc12`, the figures for the Ki in [1] and in data set [2] were 675 nM and 3100 nM, respectively.
With `COc1ccc2c(c1)CCC2NC(=O)C(=O)c1c[nH]c2ccccc12` (racemic), the inhibition constant (Ki) in [1] is 636 nM; in data set [3], 246 nM; in data set [2] it was 690 nM. Moreover, the inhibition in [10] came to 28%.
On to `O=C(NC1CCc2cc(F)ccc21)C(=O)c1c[nH]c2ccccc12` (racemic), for which the values for the Ki in data set [1] and in [3] were 2160 nM and 2050 nM, respectively. Moreover, the inhibition in [11] was determined as 29%; in data set [10], 44%.
As for `Cc1ccc2c(c1)CCC2NC(=O)C(=O)c1c[nH]c2ccccc12` (racemic), in the data set listed under Bos taurus, the inhibition was 15%.
On to `O=C(NC1CCc2cc(F)ccc21)C(=O)c1c[nH]c2ccc([N+](=O)[O-])cc12` (racemic), for which the Ki in data set [1] turned out to be 300 nM; in data set [3] it was 195 nM; in [2] it was 810 nM; in [4], 1420 nM.
As for `CN1C(=O)CN=C(c2ccccc2)c2cc(Cl)ccc21` [DIAZEPAM], the Activity entry with Mus musculus [12] is “Non-toxic”; in [6], 81%. In data set [1], this compound yielded a Ki of 10 nM. Also, the result with Mus musculus [13] and with Mus musculus [14] was Active.
In the case of `O=C(NCc1ccccc1)C(=O)c1c[nH]c2ccccc12`, the Ki in data set [1] is 120 nM.
On to `O=C(NC1CCc2cc([N+](=O)[O-])ccc21)C(=O)c1c[nH]c2ccc([N+](=O)[O-])cc12` (racemic), for which the Ki amounted to 178 nM in data set [1], 200 nM in [3], 513 nM in [2] and 749 nM in data set [4].
As for `Cc1ccc2c(c1)CCC2NC(=O)C(=O)c1c[nH]c2ccc([N+](=O)[O-])cc12` (racemic), the inhibition in the data set filed under Bos taurus came out at 2%.
For `O=C(NCc1ccc([N+](=O)[O-])cc1)C(=O)c1c[nH]c2ccc([N+](=O)[O-])cc12`, the Ki in data set [1] is 620 nM; in data set [3], 293 nM; in [2], 2980 nM; in data set [4], 2220 nM.
The compound `O=C(NCc1ccc(F)cc1)C(=O)c1c[nH]c2ccc([N+](=O)[O-])cc12` had an inhibition in the data set listed under Bos taurus of 24%.
Regarding `COc1ccc(CNC(=O)C(=O)c2c[nH]c3ccccc23)cc1`, the inhibition constant Ki in [1] is 163 nM; in data set [3] it was 195 nM; in data set [2], 1950 nM. The inhibition in [10] is 30%.
On to `COc1ccc2c(c1)CCC2NC(=O)C(=O)c1c[nH]c2ccc([N+](=O)[O-])cc12` (racemic), for which the inhibitory constant (Ki) in [1] was found to be 13 nM; in [3] it was 28 nM; in [2], 231 nM; in data set [4], 252 nM.
Regarding `O=C(N[C@@H]1CCc2ccccc21)C(=O)c1c[nH]c2ccc([N+](=O)[O-])cc12`, the Ki is 28 nM in data set [1] and 85 nM in [2]. Moreover, the Activity worked out at 1% in data set [5] and 48% in [6]. Also, the outcome with Mus musculus [7] and in the data set with Mus musculus [8] was inactive.

Values taken from ChEMBL document CHEMBL1136986, “Identification of anxiolytic/nonsedative agents among indol-3-ylglyoxylamides acting as functionally selective agonists at the gamma-aminobutyric acid-A (GABAA) alpha2 benzodiazepine receptor” (J Med Chem, 2009).
